Values joined by “and” are separate entries in the source; they are usually repeats but may differ in a detail not shown here. Equal values may be shown once.
Key:
HEK-293T = assay: Multiplex assay against HEK293T; format: toxicity, cell-based; conditions: human, number of replicates 2
In short: (§1)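 Cells were classed with CellPathfinder machine-learning gating, first as Hoechst high-intensity objects or normal cells, then (normal cells) as healthy, pyknosed or fragmented nuclei, and finally (pyknosed cells) as mitotic or apoptotic. Staining of live cells at seeding used Hoechst33342, BioTracker Green Microtubule Cytoskeleton Dye, MitoTracker Red and Annexin V Alexa Fluor 680, with imaging on a CQ1 microscope at 37°C and 5% CO2 after compound addition. Tubulin, mitochondrial-mass and membrane-permeability phenotypes are per cents of healthy-nucleus cells.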

U2OS = assay: Multiplex assay against U2OS; format: toxicity, cell-based; conditions: human, number of replicates 2; in short: as §1
[1] = 24 h, 1 µM, compound concentration 1 uM
[2] = 24 h, 10 µM, compound concentration 10 uM
[3] = 48 h, 1 µM, compound concentration 1 uM
[4] = 48 h, 10 µM, compound concentration 10 uM
[5] = 12 h, 1 µM, compound concentration 1 uM
[6] = 12 h, 10 µM, compound concentration 10 uM

With `COc1cc2nc(-c3cc(F)ccc3O)nc(N[C@@H]3CNC[C@H]3C(C)(C)O)c2cc1OC.Cl.Cl` the “Population Pyknosed Nuclei (%)” value (HEK-293T; [1]) was 7% and 8%, the “Population Tubulin-Different-Phenotype (%)” value (HEK-293T; [1]) was 63% and 68% and the “Total Cell Count” value (HEK-293T; [1]) was 1032 and 692. For the same compound, the “Population Apoptotic (%)” value (HEK-293T; [2]) was 87% and 80%, the “Population Fragmented Nuclei (%)” value (HEK-293T; [2]) was 4% and 2% and the “Population Healthy Nuclei (%)” value (HEK-293T; [2]) was 50% and 51%. The “Population Hoechst High Intensity Objects (%)” value (HEK-293T; [2]) was 20% and 25%, the “Population Membrane Permeable-Phenotype (%)” value (HEK-293T; [2]) was 6% and 4% and the “Population Mitochondria Different-Phenotype (%)” value (HEK-293T; [2]) was 65% and 68%. The “Population Mitotic Cells (%)” value (HEK-293T; [2]) was 12% and 20%, the “Population Normal (%)” value (HEK-293T; [2]) was 79% and 74% and the “Population Pyknosed Nuclei (%)” value (HEK-293T; [2]) was 45%. For the same compound, the “Population Tubulin-Different-Phenotype (%)” value (HEK-293T; [2]) was 84% and 89%, the “Total Cell Count” value (HEK-293T; [2]) was 441 and 428 and the “Population Apoptotic (%)” value (HEK-293T; [3]) was 22% and 35%. For the same compound, the “Population Fragmented Nuclei (%)” value (HEK-293T; [3]) was 14% and 7%, the “Population Healthy Nuclei (%)” value (HEK-293T; [3]) was 82% and 88% and the “Population Hoechst High Intensity Objects (%)” value (HEK-293T; [3]) was 9% and 11%. For the same compound, the “Population Membrane Permeable-Phenotype (%)” value (HEK-293T; [3]) was 3% and 1%, the “Population Mitochondria Different-Phenotype (%)” value (HEK-293T; [3]) was 1% and 3% and the “Population Mitotic Cells (%)” value (HEK-293T; [3]) was 77% and 64%. For the same compound, the “Population Normal (%)” value (HEK-293T; [3]) was 90% and 88%, the “Population Pyknosed Nuclei (%)” value (HEK-293T; [3]) was 3% and 4% and the “Population Tubulin-Different-Phenotype (%)” value (HEK-293T; [3]) was 26% and 35%. The “Total Cell Count” value (HEK-293T; [3]) was 2589 and 1346, the “Population Apoptotic (%)” value (HEK-293T; [4]) was 85% and 77% and the “Population Fragmented Nuclei (%)” value (HEK-293T; [4]) was 4% and 3%. The “Population Healthy Nuclei (%)” value (HEK-293T; [4]) was 32% and 30%, the “Population Hoechst High Intensity Objects (%)” value (HEK-293T; [4]) was 21% and 24% and the “Population Membrane Permeable-Phenotype (%)” value (HEK-293T; [4]) was 6% and 5%. The “Population Mitochondria Different-Phenotype (%)” value (HEK-293T; [4]) was 58%, the “Population Mitotic Cells (%)” value (HEK-293T; [4]) was 14% and 22% and the “Population Normal (%)” value (HEK-293T; [4]) was 78% and 75%. For the same compound, the “Population Pyknosed Nuclei (%)” value (HEK-293T; [4]) was 62% and 66%, the “Population Tubulin-Different-Phenotype (%)” value (HEK-293T; [4]) was 82% and 81% and the “Total Cell Count” value (HEK-293T; [4]) was 411 and 392. The “Population Apoptotic (%)” value (U2OS; [5]) was 100% and 76%, the “Population Healthy Nuclei (%)” value (U2OS; [5]) was 57% and 82% and the “Population Hoechst High Intensity Objects (%)” value (U2OS; [5]) was 0%. The “Population Membrane Permeable-Phenotype (%)” value (U2OS; [5]) was 21% and 13%, the “Population Mitochondria Different-Phenotype (%)” value (U2OS; [5]) was 18% and 27% and the “Population Mitotic Cells (%)” value (U2OS; [5]) was 0% and 23%. The “Population Normal (%)” value (U2OS; [5]) was 100% and 99%, the “Population Pyknosed Nuclei (%)” value (U2OS; [5]) was 17% and 10% and the “Population Tubulin-Different-Phenotype (%)” value (U2OS; [5]) was 46% and 30%. For the same compound, the “Population Apoptotic (%)” value (U2OS; [6]) was 96% and 91%, the “Population Fragmented Nuclei (%)” value (U2OS; [6]) was 14% and 11% and the “Population Healthy Nuclei (%)” value (U2OS; [6]) was 5% and 3%. The “Population Hoechst High Intensity Objects (%)” value (U2OS; [6]) was 0%, the “Population Membrane Permeable-Phenotype (%)” value (U2OS; [6]) was 100% and the “Population Mitochondria Different-Phenotype (%)” value (U2OS; [6]) was 50% and 66%. For the same compound, the “Population Mitotic Cells (%)” value (U2OS; [6]) was 3% and 8%, the “Population Normal (%)” value (U2OS; [6]) was 100% and the “Population Pyknosed Nuclei (%)” value (U2OS; [6]) was 79% and 85%. The “Population Tubulin-Different-Phenotype (%)” value (U2OS; [6]) was 100%, the “Population Apoptotic (%)” value (U2OS; [1]) was 83% and 85% and the “Population Fragmented Nuclei (%)” value (U2OS; [1]) was 23% and 9%. The “Population Healthy Nuclei (%)” value (U2OS; [1]) was 65% and 74%, the “Population Hoechst High Intensity Objects (%)” value (U2OS; [1]) was 0% and the “Population Membrane Permeable-Phenotype (%)” value (U2OS; [1]) was 26% and 12%. For the same compound, the “Population Mitochondria Different-Phenotype (%)” value (U2OS; [1]) was 23% and 34%, the “Population Mitotic Cells (%)” value (U2OS; [1]) was 16% and 14% and the “Population Normal (%)” value (U2OS; [1]) was 100%. For the same compound, the “Population Pyknosed Nuclei (%)” value (U2OS; [1]) was 11% and 16%, the “Population Tubulin-Different-Phenotype (%)” value (U2OS; [1]) was 47% and 34% and the “Population Apoptotic (%)” value (U2OS; [2]) was 91% and 90%. The “Population Fragmented Nuclei (%)” value (U2OS; [2]) was 14% and 22%, the “Population Healthy Nuclei (%)” value (U2OS; [2]) was 3% and 0% and the “Population Hoechst High Intensity Objects (%)” value (U2OS; [2]) was 2% and 0%. The “Population Mitotic Cells (%)” value (U2OS; [2]) was 8% and 9%, the “Population Normal (%)” value (U2OS; [2]) was 97% and 100% and the “Population Pyknosed Nuclei (%)” value (U2OS; [2]) was 82% and 77%. The “Population Apoptotic (%)” value (U2OS; [3]) was 84% and 94%, the “Population Fragmented Nuclei (%)” value (U2OS; [3]) was 17% and 6% and the “Population Healthy Nuclei (%)” value (U2OS; [3]) was 52% and 77%. For the same compound, the “Population Hoechst High Intensity Objects (%)” value (U2OS; [3]) was 0%, the “Population Membrane Permeable-Phenotype (%)” value (U2OS; [3]) was 12% and 9% and the “Population Mitochondria Different-Phenotype (%)” value (U2OS; [3]) was 27% and 34%. The “Population Mitotic Cells (%)” value (U2OS; [3]) was 15% and 5%, the “Population Normal (%)” value (U2OS; [3]) was 100% and the “Population Pyknosed Nuclei (%)” value (U2OS; [3]) was 30% and 15%. For the same compound, the “Population Tubulin-Different-Phenotype (%)” value (U2OS; [3]) was 24% and 34%, the “Population Apoptotic (%)” value (U2OS; [4]) was 96% and 89% and the “Population Fragmented Nuclei (%)” value (U2OS; [4]) was 10% and 19%. The “Population Healthy Nuclei (%)” value (U2OS; [4]) was 3% and 4%, the “Population Hoechst High Intensity Objects (%)” value (U2OS; [4]) was 0% and the “Population Membrane Permeable-Phenotype (%)” value (U2OS; [4]) was 100% and 85%. The “Population Mitochondria Different-Phenotype (%)” value (U2OS; [4]) was 100% and 71%, the “Population Mitotic Cells (%)” value (U2OS; [4]) was 4% and 10% and the “Population Normal (%)” value (U2OS; [4]) was 100% and 99%. The “Population Pyknosed Nuclei (%)” value (U2OS; [4]) was 86% and 76% and the “Population Tubulin-Different-Phenotype (%)” value (U2OS; [4]) was 100% and 85%.

— ChEMBL document CHEMBL5303300, “EUbOPEN Chemogenomics Library - Multiplex” (2023)
